# Experimental data pooled from the literature.
# Lines come from different studies, so protocols differ.
SMILES,tested on,assay,system,setting,measurement,value
CNC(C)C1CCC(N)C(OC2C(N)CC(N)C(OC3OCC(C)(O)C(NC)C3O)C2O)O1 (stereo not drawn),Acinetobacter baumannii,"microbial growth, broth dilution",ATCC19606,,MIC,16 mg/L
CCc1ccc(N=C2C(=O)N(Cc3ccccc3)c3ccccc32)cc1,B16,"cell growth or viability, MTT",,48 h,IC50,0.5 µM
C[C@@H]1O[C@@H](OC[C@H]2O[C@@H](Oc3c(-c4ccc(O)c(O)c4)oc4cc(O)cc(O)c4c3=O)[C@H](O)[C@@H](O)[C@@H]2O)[C@H](O)[C@H](O)[C@H]1O,Streptococcus gordonii,"microbial growth, disc diffusion",,500 µg/disc,inhibition zone,13 mm
C[C@@H](O)[C@H]1C(=O)N2C(C(=O)O)=C(S[C@@H]3CN[C@H](C(=O)N(C)C)C3)[C@H](C)[C@H]12,Acinetobacter baumannii,"microbial growth, broth dilution",ATCCBAA1605,,MIC,16 mg/L
O=C1O[C@H]2[C@@H]3OC(=O)c4cc(O)c(O)c(O)c4-c4c(O)c(O)c5oc(=O)c6c(c(O)c(O)c7oc(=O)c4c5c76)-c4c(cc(O)c(O)c4O)C(=O)OC[C@H]3OC(O)[C@@H]2OC(=O)c2cc(O)c(O)c(O)c2-c2c1cc(O)c(O)c2O (mixture of isomers),Streptococcus gordonii,"microbial killing, broth dilution",,,MBC,400 mg/L
COc1cc(N=C2C(=O)Nc3ccccc32)cc(OC)c1,B16,"cell growth or viability, MTT",,48 h,IC50,3.02 µM
Cc1n[nH]c2ccc3nc(-c4ccc(C(=O)NCCN(C)C)cc4F)c4c(c3c12)CCCC4,G-361,cell growth or viability,,72 h,GI50,1.58 µM
FC(F)(F)c1ccc(-c2cc(CNc3cccc4cccnc34)on2)cc1,Z-138,"cell growth or viability, MTS",,72 h,IC50,85.9 µM
C[C@@H](O)[C@H]1C(=O)N2C(C(=O)O)=C(SCCN=CN)C[C@H]12,Acinetobacter baumannii,"microbial growth, broth dilution",ATCC19606,,MIC,1 mg/L
O=C1Nc2ccccc2C1=Nc1ccc(Cl)cc1,B16,"cell growth or viability, MTT",,48 h,IC50,32.6 µM
Oc1cc(O)c2c(c1)O[C@H](c1cc(O)c(O)c(O)c1)[C@@H](O)C2,Streptococcus gordonii,"microbial growth, disc diffusion",,500 µg/disc,inhibition zone,11.6 mm
O=C1C(=Nc2ccc(Cl)cc2)c2ccccc2N1Cc1ccc(Br)cc1,B16,"cell growth or viability, MTT",,48 h,IC50,14.1 µM
CC(C)(C)c1cc(NC(=O)Nc2ccc(-c3cn4c(n3)sc3cc(OCCN5CCOCC5)ccc34)cc2)no1,G-361,cell growth or viability,,72 h,GI50,> 10 µM
C[C@H]1[C@H](NC(=O)/C(=N\OC(C)(C)C(=O)O)c2csc(N)n2)C(=O)N1S(=O)(=O)O,Acinetobacter baumannii,"microbial growth, broth dilution",ATCCBAA1605,,MIC,> 64 mg/L
CC(C)c1cccc(C(C)C)c1N=C1C(=O)N(Cc2ccccc2)c2ccccc21,B16,"cell growth or viability, MTT",,48 h,IC50,6.77 µM
CN(C)CCNC(=O)c1ccc(-c2nc3ccc4[nH]ncc4c3c3c2CCCC3)c(F)c1,G-361,cell growth or viability,,72 h,GI50,3.27 µM
CO/N=C(\C(=O)N[C@@H]1C(=O)N2C(C(=O)O)=CCS[C@H]12)c1csc(N)n1,Acinetobacter baumannii,"microbial growth, broth dilution",ATCCBAA1605,,MIC,> 64 mg/L
Cc1cccc(N=C2C(=O)N(Cc3ccccc3)c3ccccc32)c1,B16,"cell growth or viability, MTT",,48 h,IC50,1.07 µM
O=C1OC[C@H]2OC(O)[C@H](O)[C@@H](O)[C@@H]2OC(=O)c2cc(O)c(O)c(O)c2-c2c(O)c(O)c3oc(=O)c4c(c(O)c(O)c5oc(=O)c2c3c54)-c2c1cc(O)c(O)c2O (mixture of isomers),Streptococcus gordonii,"microbial growth, broth dilution",,24 h,MIC,200 mg/L
Cc1cccc(N=C2C(=O)Nc3ccccc32)c1,B16,"cell growth or viability, MTT",,48 h,IC50,51.9 µM
O=C(O[C@@H]1O[C@@H]2COC(=O)c3cc(O)c(O)c(O)c3-c3c(cc(O)c(O)c3O)C(=O)O[C@H]([C@H]1O)[C@@H]2O)c1cc(O)c(O)c(O)c1,Streptococcus gordonii,"microbial growth, disc diffusion",,500 µg/disc,inhibition zone,14 mm
CN(C)[C@@H]1C(O)=C(C(N)=O)C(=O)[C@@]2(O)C(O)=C3C(=O)c4c(O)cccc4[C@@](C)(O)[C@H]3C[C@@H]12,Acinetobacter baumannii,"microbial growth, broth dilution",ATCC19606,,MIC,4 mg/L
O=c1oc2c(O)c(O)cc3c(=O)oc4c(O)c(O)cc1c4c23,Streptococcus gordonii,"microbial growth, disc diffusion",,500 µg/disc,inhibition zone,16 mm
CCCCCCC#Cc1cncc(-c2nnc(SCc3ccc(Cl)cc3)n2CCCN)c1,Acinetobacter baumannii,"microbial growth, broth dilution",ATCC17978,,MIC,16 mg/L
